In PMC5088453 (ACS Omega, 2016):
Like-named read-outs stand apart in the source and are kept apart here.

Experiments:
[1] = assay type: in vivo, C57Bl/6J mice; details: for FruArg concentration in plasma: mice, i.p. 2.5 μL/g BW of 40 mM FruArg
Summary of the method: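 In male C57Bl/6J mice (8 weeks; i.p. 40 mM; n = 3 per time), terminal heparinized blood was taken by cardiac puncture at 15, 30, 60 and 180 min. Plasma was stored at −80 °C. Samples (25 μL plasma plus L-lysine-d8 internal standard) went through phospholipid-removal SPE, then C18 UPLC–MS/MS MRM. Quantitation used a plasma-matrix calibration with 1/x2 weighting. PK parameters came from a fit of the concentration–time curve.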

[2] = assay type: in vivo, C57Bl/6J mice; details: mice, i.p. 40 mM, 2.5 μL/g BW, 15 min; cerebellum, cortex, striatum, hippocampus
Summary of the method: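 Male C57Bl/6J mice, 8 weeks old, n = 3, given 40 mM test compound i.p. Brains were saline-perfused, dissected into regions, flash-frozen and stored at −80 °C. Tissue was homogenized in 3 vol water, then centrifuged 20 min at 4 °C. Supernatant (50 μL) was spiked with L-lysine-d8 internal standard and cleaned by phospholipid-removal SPE. Read-out: C18 UPLC–ESI–MS/MS (MRM), expressed as pmol/mg tissue, mean ± SE.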

[3] = Stability of the FruArg stock solution; assay type: physicochemical; details: 200 mM hydroacetate salt in double-distilled water, at 4 °C
[4] = tested on: lipopolysaccharide-induced mouse BV-2 microglial cells; details: lipopolysaccharide-induced BV-2 cells, concentration-dependent; cited from earlier work
[5] = tested on: mouse BV-2 microglial cells; details: cited from earlier work
[6] = at 10 min, 25 mg/kg; ref 39 (Gooyit et al.); cited from earlier work
[7] = mice plasma, i.p. 40 mM, 2.5 μL/g BW

Row | Structure (SMILES) | clearance (Cl) [1, 7] | elimination rate (k) [1, 7] | half-life (t1/2) [1, 7] [min] | volume distribution (VD) [1, 7] | AUC0→∞ ([1]; mice plasma, i.p. 40 mM, 2.5 μL/g BW, extrapolated to infinity) [µM·min] | clearance (Cl) ([1]; mice plasma, i.p. 40 mM, 2.5 μL/g BW, unit as in Table 2) | FruArg concentration in plasma ([1]; 15 min, average n = 3 ± SE) [µM] | FruArg concentration in plasma ([1]; 30 min, average n = 3 ± SE) [µM] | FruArg concentration in plasma ([1]; 60 min, average n = 3 ± SE) [µM] | FruArg concentration in plasma ([1]; 180 min, plasma LOQ 1 μM) | FruArg concentration in brain tissue, all four subregions [2] | stability of stock solution [3] | nitric oxide (NO) production [4] | cell viability [5] | concentration in the brain tissue [6] [pmol/mg]
1 | N=C(N)NCCC[C@H](NCC(=O)[C@@H](O)[C@H](O)[C@H](O)CO)C(=O)O [FruArg, N-α-(1-deoxy-D-fructos-1-yl)-L-arginine] | 1.8 × 10^–4 L·min | 6.91 × 10^–2 min^–1 | 10.03 | 2.63 × 10^–3 L | 4930 | 1.8 × 10^–4 L·min^–1 | 111 ± 3 | 33 ± 9 | 5 ± 2 | below the LOQ | 4–7 pmol/mg tissue | at least 6 months | suppressing nitric oxide (NO) production | without affecting the cell viability | 
2 | O=S(=O)(CC1CS1)c1ccc(Oc2ccccc2)cc1 (stereo not drawn) [SB-3CT] |  |  |  |  |  |  |  |  |  |  |  |  |  |  | 5.0 ± 0.8
